Series [1] relates to BC1 dhBMEC microvessels. The series is described as follows: Solute permeability of BC1 dhBMEC microvessels. The class given is in vitro ADME, human. As to conditions: for Permeability on days four and six compared with day two: p > 0.05.
A short description of series [2]: Solute permeability of HUVEC microvessels. The class given is in vitro ADME, human. The conditions noted are these: human.
Another series concerns HUVEC microvessels. The series is described as follows: Solute permeability of HUVEC microvessels. The class given is in vitro ADME, human. As to conditions: for Permeability differences between day two, four and six: p > 0.05; for Permeability in HUVEC microvessels relative to BC1 dhBMEC microvessels: HUVEC vs BC1 dhBMEC.
The test system of series [3] is iPS12, KW01 and AD6 dhBMEC microvessels. The series can be described thus: Solute permeability of dhBMEC microvessels from other iPSC lines. As to conditions: day two, p > 0.05 for all comparisons.
The conditions of series [4]: cited from earlier work.
The target in series [5] is P-glycoprotein (P-gp) in BC1 dhBMEC microvessels (Homo sapiens, UniProt P08183). The series is described as follows: Efflux inhibition in BC1 dhBMEC microvessels. The class given is cell-based.
The subject of a further series is p-glycoprotein. As to conditions: healthy humans, continuous infusion of tariquidar ref 80; cited from earlier work.
In series [6] the test system is iPS12, KW01 and AD6 dhBMEC microvessels.
The next series concerns pial PCV microvessels. As to conditions: rat, not told; cited from earlier work.
The test system of series [7] is BC1 dhBMEC microvessels. The series can be described thus: Cytokine activation: permeability, adhesion molecules and leukocyte adhesion. The class given is cell-based, human. The procedure, abridged:
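dhBMEC microvessels in collagen I channels, perfused at ~1 dyn cm⁻² with serum-free endothelial media plus 1% platelet-poor serum, with or without 10 ng mL⁻¹ TNFα for 12 h. […] ICAM-1/VCAM-1 by immunostaining; breakdown by phase contrast. Mean ± SEM.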

Setting [8] is: 12-hour perfusion of 2 μM tariquidar.

The source of these data is PMC6289621 (Biomaterials, 2018).

Like-named read-outs stand apart in the source and are kept apart here.

For orientation: Papp means a coefficient for how fast a substance crosses the barrier.

Chain of P-glycoprotein (P-gp) in BC1 dhBMEC microvessels (P08183 whole entry, the tested form may be a part): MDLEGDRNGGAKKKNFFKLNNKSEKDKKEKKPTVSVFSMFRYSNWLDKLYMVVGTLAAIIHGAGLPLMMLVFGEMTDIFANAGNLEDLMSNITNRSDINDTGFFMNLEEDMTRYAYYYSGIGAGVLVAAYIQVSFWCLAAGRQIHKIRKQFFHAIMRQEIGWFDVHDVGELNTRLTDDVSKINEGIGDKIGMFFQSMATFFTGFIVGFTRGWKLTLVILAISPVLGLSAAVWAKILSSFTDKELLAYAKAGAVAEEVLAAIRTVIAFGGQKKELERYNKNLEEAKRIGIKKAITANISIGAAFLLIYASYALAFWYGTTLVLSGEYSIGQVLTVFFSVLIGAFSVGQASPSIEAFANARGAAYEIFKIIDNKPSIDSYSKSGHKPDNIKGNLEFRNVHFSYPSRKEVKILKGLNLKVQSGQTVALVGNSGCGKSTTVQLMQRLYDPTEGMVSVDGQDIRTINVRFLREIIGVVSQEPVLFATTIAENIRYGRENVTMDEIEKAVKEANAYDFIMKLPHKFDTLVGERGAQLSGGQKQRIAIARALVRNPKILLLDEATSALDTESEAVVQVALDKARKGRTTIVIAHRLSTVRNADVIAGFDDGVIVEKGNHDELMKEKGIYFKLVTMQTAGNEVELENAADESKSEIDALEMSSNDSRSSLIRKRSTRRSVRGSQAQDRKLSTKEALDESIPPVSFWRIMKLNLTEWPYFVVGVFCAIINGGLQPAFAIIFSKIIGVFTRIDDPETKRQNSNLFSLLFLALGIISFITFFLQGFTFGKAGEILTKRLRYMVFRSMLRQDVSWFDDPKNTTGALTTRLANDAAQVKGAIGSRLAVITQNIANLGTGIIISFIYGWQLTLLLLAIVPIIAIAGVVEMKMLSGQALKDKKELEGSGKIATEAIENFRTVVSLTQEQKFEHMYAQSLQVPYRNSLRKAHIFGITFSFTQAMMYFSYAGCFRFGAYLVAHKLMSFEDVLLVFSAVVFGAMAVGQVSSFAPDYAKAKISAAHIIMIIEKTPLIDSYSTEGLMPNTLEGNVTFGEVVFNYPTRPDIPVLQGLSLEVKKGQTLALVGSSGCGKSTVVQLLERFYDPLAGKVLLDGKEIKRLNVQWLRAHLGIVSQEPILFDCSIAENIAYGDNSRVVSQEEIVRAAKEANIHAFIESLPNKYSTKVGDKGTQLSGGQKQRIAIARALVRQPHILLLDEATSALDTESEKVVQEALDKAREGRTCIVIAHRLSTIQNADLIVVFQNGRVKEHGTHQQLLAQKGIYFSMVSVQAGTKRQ

As for `COC(=O)c1ccccc1-c1c2ccc(=N)cc-2oc2cc(N)ccc12` [R123, Rhodamine 123], the “Permeability on days four and six compared with day two” value in the series on BC1 dhBMEC microvessels [1] (BC1 dhBMEC microvessels) is listed as “remained stable”. In addition, in [2], the Papp at 20 min, 5 μM worked out at 3 ×10⁻⁶ cm/s. In addition, the “Permeability differences between day two, four and six” value in the series on HUVEC microvessels (HUVEC microvessels) is recorded as “no statistically significant differences”. In addition, the “Permeability in HUVEC microvessels relative to BC1 dhBMEC microvessels” value in the series on HUVEC microvessels is reported as “about 20 fold”. Also, in [3], the “Permeability differences between BC1, iPS12, KW01 and AD6 microvessels” value is given as “no statistically significant differences”.
In the case of `OC[C@@H](O)[C@@H](O)[C@H](O)[C@H](O)CO` [mannitol, d-mannitol], in [4], the Solubility limit result is “around 1.4 M”.
`COc1cc2c(cc1OC)CN(CCc1ccc(NC(=O)c3cc(OC)c(OC)cc3NC(=O)c3cnc4ccccc4c3)cc1)CC2` [tariquidar]: in series [5] (setting [8]), the “Disruptions in paracellular permeability” value was “not observed” and the “Increase in permeability of P-gp substrate Rhodamine 123” value is listed as “two-fold”. For the same compound, the “Cytotoxicity (barrier function and microvessel structure)” value in [5] (12 hours of tariquidar exposure) is “did not result in apparent cytotoxicity”. The “Effect on mitochondrial localization of R123” value in series [5] (tariquidar treated BC1 dhBMEC microvessels) is recorded as “no noticeable effect”. In addition, in the series with p-glycoprotein, the “Increase of verapamil distribution volume” value was 2.73 fold.
Consider Lucifer yellow [LY], for which the Permeability in the series on BC1 dhBMEC microvessels [1] (BC1 dhBMEC microvessels, day two) was 2.50 ± 0.46 × 10^−7 cm s^−1. In addition, in the series on BC1 dhBMEC microvessels [1] (BC1 dhBMEC microvessels, over six days (days two, four, six)), the “Permeability, average value across all time points” value is listed as 2.84 ± 0.41 × 10^−7 cm s^−1. The “Permeability on days four and six compared with day two” value in the series on BC1 dhBMEC microvessels [1] (BC1 dhBMEC microvessels) is reported as “did not increase”. Besides, the “PLY / PR123 (ratio of LY to R123 permeabilities)” value in the series with BC1 dhBMEC microvessels [1] (dhBMEC microvessels, untreated) is reported as ~ 1.9. In the series with HUVEC microvessels (HUVEC microvessels), the “Mean permeability over six days” value is 3.90 ± 0.16 × 10^−6 cm s^−1; the “PLY / PR123 (ratio of LY to R123 permeabilities)” value was ~ 1.3; the “Permeability differences between day two, four and six” value is on record as “no statistically significant differences”. Moreover, the “Permeability in HUVEC microvessels relative to BC1 dhBMEC microvessels” value with HUVEC microvessels is on record as “more than 10 fold”. The “Permeability differences between BC1, iPS12, KW01 and AD6 microvessels” value in [6] is “no statistically significant differences”. Also, the “Permeability in 15 μm pial PCV microvessels” value with pial PCV microvessels is 1 – 2 × 10^−7.
For TNFα, in the series on BC1 dhBMEC microvessels [7] (10 ng mL^−1 TNFα, 12 hours, immunocytochemistry), the “Expression of adhesion molecules ICAM-1 and VCAM-1” value is “upregulation”. Besides, the “Permeability of LY, R123 or 10 kDa dextran after TNFα compared to control” value in the series on BC1 dhBMEC microvessels [7] (10 ng mL^−1 TNFα, 12 hours, p > 0.05 for all comparisons) was “did not alter”. Further, in the series with BC1 dhBMEC microvessels [7] (microvessels exposed to TNFα with adherent PBMCs), the “Time to macroscopic breakdown of microvessels” value was at most 24 h.
